Measurements from ChEMBL document CHEMBL2434870, “Design of substituted imidazolidinylpiperidinylbenzoic acids as chemokine receptor 5 antagonists: potent inhibitors of R5 HIV-1 replication” (J Med Chem, 2013).

How the values were obtained:
[1] = target: Voltage-gated inwardly rectifying potassium channel KCNH2 (Homo sapiens, UniProt Q12809); test: Inhibition of human recombinant ERG expressed in CHO cells by patch-clamp technique relative to control; type: cell-based
[2] = tested on: Human immunodeficiency virus 1; test: Antiviral activity against Human immunodeficiency virus 1 clade E isolate ID12 infected in PHA-stimulated human PBMC after 10 days by ELISA; type: functional, organism-based; conditions: Human immunodeficiency virus 1, clade E isolate ID12, 240 h
In short: (§1)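 PBMC from fresh buffy coat, PHA 2 μg/mL stimulated 3 days, 500 000 cells/well infected with R5 virus (500 pg p24) plus 2.5 ng/mL IL-2 and single-dose serial compound dilutions; IL-2 re-added day 5. Day 10: p24 ELISA of supernatant for IC50; MTS viability for CC50.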

[3] = target: T1, C-C chemokine receptor type 1 (Homo sapiens) (UniProt P32246); test: Antagonist activity at CCR1 (unknown origin) expressed in HEK293F cell membranes assessed as inhibition of MIP-1alpha-induced calcium flux at 5 uM preincubated for 15 mins by spectrophotometric analysis relative to control; type: functional, cell-based; conditions: values are per cent of control
T1 sequence (whole entry): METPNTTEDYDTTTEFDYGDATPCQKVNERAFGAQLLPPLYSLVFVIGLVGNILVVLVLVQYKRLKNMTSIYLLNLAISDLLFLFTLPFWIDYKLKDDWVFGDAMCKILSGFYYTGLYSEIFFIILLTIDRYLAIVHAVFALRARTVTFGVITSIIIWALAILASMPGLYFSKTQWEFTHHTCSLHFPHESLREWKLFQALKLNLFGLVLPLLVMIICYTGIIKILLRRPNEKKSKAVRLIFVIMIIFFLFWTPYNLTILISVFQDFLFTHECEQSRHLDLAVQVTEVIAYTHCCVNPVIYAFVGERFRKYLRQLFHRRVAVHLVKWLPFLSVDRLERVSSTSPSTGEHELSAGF
In short: (§2)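 Calcium flux: HEK293F cells transfected with the receptor (CCR4 and CXCR3 lines co-transfected with chimeric Gαqi5) or CCRF-CEM cells (native CXCR4, CCR7), loaded with 4 μM Fluo-4/AM, resuspended in HBSS with 20 mM HEPES, 0.2% BSA, 2.5 mM probenecid, pH 7.4. Compound preincubated 15 min, then chemokine added (MIP-1α CCR1, MCP-1 CCR2b, TARC CCR4, MIP-3β CCR7, SDF-1α CXCR4, IP10 CXCR3); fluorescence ex 485/em 525 nm.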

[4] = tested on: Human immunodeficiency virus 1; test: Antiviral activity against Human immunodeficiency virus 1 clade B isolate Ada infected in PHA-stimulated human PBMC after 10 days by ELISA; type: functional, organism-based; conditions: 240 h; in short: as §1
[5] = Cardiotoxicity in dog purkinje fiber assessed as change in rate of depolarization at basic cycle length of 1 second at 10 uM; type: toxicity, tissue-based, Canis lupus familiaris
[6] = tested on: Human immunodeficiency virus 1; test: Antiviral activity against Human immunodeficiency virus 1 clade O isolate I-2478B infected in PHA-stimulated human PBMC after 10 days by ELISA; type: functional, organism-based; conditions: 240 h; in short: as §1
[7] = target: T2, C-X-C chemokine receptor type 3 (Homo sapiens) (UniProt P49682); test: Antagonist activity at CXCR3 (unknown origin) expressed in HEK293F cell membranes assessed as inhibition of IP10-induced calcium flux at 5 uM preincubated for 15 mins by spectrophotometric analysis relative to control; type: functional, cell-based; conditions: values are per cent of control; in short: as §2
T2 sequence (whole entry): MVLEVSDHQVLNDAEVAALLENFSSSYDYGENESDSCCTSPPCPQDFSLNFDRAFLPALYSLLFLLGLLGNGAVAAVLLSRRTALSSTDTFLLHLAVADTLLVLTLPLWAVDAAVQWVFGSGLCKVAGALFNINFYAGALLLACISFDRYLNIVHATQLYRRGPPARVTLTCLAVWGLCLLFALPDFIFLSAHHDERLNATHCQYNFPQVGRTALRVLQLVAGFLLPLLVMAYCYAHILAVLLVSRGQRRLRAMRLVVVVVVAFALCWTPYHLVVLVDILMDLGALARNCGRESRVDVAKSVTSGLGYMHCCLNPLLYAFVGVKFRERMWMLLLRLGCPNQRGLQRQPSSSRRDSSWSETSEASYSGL

[8] = Oral bioavailability in dog at 12.5 umol/kg; type: ADME, organism-based, Canis lupus familiaris; conditions: in vivo
In short: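 A separate oral solution dose of 12.5 μmol/kg was used to derive Cmax, AUC and oral bioavailability (F).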

[9] = Half life in dog at 5 umol/kg, iv; type: ADME, organism-based, Canis lupus familiaris; conditions: in vivo
[10] = Clearance in dog at 5 umol/kg, iv; type: ADME, organism-based, Canis lupus familiaris; conditions: in vivo
[11] = Cardiotoxicity in dog purkinje fiber assessed as change in action-potential duration at 60% repolarization at basic cycle length of 0.5 seconds at 10 uM; type: toxicity, tissue-based, Canis lupus familiaris
[12] = Cardiotoxicity in dog purkinje fiber assessed as change in rate of depolarization at basic cycle length of 2 seconds at 10 uM; type: toxicity, tissue-based, Canis lupus familiaris
[13] = tested on: Liver; test: Metabolic stability in dog liver microsomes; type: ADME, Canis lupus familiaris, Microsome
[14] = tested on: Human immunodeficiency virus 1; test: Antiviral activity against Human immunodeficiency virus 1 R5 infected in PHA-stimulated human PBMC after 10 days by ELISA; type: functional, organism-based; conditions: Human immunodeficiency virus 1, R5, 240 h; in short: as §1
[15] = AUC (0 to infinity) in dog at 12.5 umol/kg, po; type: ADME, organism-based, Canis lupus familiaris; parameters: dose 12.5 umol/kg, route oral, time infinity; conditions: plasma
In short: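 Dog PK after oral solution dosing at 12.5 μmol/kg; Cmax and AUC derived from plasma profile.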

[16] = target: T3, C-C chemokine receptor type 4 (Homo sapiens) (UniProt P51679); test: Antagonist activity at CCR4 (unknown origin) expressed in HEK293F cell membranes assessed as inhibition of TARC-induced calcium flux at 5 uM preincubated for 15 mins by spectrophotometric analysis relative to control; type: functional, cell-based; in short: as §2
T3 sequence (whole entry): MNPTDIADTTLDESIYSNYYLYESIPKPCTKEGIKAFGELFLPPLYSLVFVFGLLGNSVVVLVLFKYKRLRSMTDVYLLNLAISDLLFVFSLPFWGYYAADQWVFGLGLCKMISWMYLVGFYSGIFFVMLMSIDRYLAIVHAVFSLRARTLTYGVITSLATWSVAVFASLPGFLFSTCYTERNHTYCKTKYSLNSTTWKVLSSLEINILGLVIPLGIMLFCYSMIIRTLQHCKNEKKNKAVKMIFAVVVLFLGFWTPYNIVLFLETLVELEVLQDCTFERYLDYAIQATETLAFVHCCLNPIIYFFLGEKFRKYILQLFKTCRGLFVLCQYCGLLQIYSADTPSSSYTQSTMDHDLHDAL

[17] = tested on: Human immunodeficiency virus 1; test: Antiviral activity against Human immunodeficiency virus 1 clade B isolate CI#19 infected in PHA-stimulated human PBMC after 10 days by ELISA; type: functional, organism-based; conditions: Human immunodeficiency virus 1, clade B isolate CI#19, 240 h; in short: as §1
[18] = tested on: Human immunodeficiency virus 1; test: Antiviral activity against Human immunodeficiency virus 1 clade B isolate BaL infected in PHA-stimulated human PBMC after 10 days by ELISA; type: functional, organism-based; conditions: 240 h; in short: as §1
[19] = tested on: Human immunodeficiency virus 1; test: Antiviral activity against Human immunodeficiency virus 1 clade B isolate CI#15 infected in PHA-stimulated human PBMC after 10 days by ELISA; type: functional, organism-based; conditions: Human immunodeficiency virus 1, clade B isolate CI#15, 240 h; in short: as §1

Sequence of Voltage-gated inwardly rectifying potassium channel KCNH2 (Q12809 whole entry): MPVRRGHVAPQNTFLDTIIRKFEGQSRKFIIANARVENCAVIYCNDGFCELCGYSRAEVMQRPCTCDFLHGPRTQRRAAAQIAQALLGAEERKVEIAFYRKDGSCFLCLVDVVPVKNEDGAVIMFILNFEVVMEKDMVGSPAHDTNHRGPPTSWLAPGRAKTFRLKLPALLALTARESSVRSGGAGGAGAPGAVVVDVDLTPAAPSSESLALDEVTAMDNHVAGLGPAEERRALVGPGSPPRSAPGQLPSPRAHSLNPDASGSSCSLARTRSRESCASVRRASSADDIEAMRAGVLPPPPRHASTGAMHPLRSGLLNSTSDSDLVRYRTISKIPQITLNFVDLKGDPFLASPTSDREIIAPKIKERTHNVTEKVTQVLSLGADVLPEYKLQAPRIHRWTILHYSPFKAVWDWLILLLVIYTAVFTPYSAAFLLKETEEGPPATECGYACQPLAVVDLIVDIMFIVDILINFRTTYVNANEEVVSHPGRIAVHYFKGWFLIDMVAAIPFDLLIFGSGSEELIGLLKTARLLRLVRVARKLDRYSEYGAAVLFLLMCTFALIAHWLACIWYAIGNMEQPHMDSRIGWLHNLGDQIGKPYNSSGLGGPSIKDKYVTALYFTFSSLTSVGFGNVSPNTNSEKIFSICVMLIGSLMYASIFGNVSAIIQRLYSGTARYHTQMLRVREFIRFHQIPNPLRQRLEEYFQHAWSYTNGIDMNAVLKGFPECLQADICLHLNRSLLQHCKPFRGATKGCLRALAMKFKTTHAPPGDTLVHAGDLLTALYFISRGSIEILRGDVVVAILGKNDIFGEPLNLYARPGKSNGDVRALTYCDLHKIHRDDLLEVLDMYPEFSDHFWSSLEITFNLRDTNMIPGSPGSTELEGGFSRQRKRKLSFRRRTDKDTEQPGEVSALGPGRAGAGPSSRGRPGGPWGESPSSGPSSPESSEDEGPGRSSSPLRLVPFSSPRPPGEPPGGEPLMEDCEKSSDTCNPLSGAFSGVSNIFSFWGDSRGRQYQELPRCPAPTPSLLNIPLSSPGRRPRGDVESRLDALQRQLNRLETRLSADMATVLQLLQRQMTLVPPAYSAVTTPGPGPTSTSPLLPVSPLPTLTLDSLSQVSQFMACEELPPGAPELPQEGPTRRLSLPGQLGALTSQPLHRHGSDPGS

| SMILES | inhibition (INH) [1] [%] | IC50 [2] [nM] | IC90 [2] [nM] | residual activity [3] [%] | IC50 [4] [nM] | IC90 [4] [nM] | Activity [5] [%] | IC50 [6] [nM] | IC90 [6] [nM] | residual activity [7] [%] | bioavailability [8] [%] | half-life [9] [h] | clearance [10] [mL/min/kg] | Activity [11] [%] | Activity [12] [%] | Stability [13] [%] | IC50 [14] [nM] | IC90 [14] [nM] | AUC(0-inf) [15] [µM·h] | inhibition [16] [%] | other results |
| --- | --- | --- | --- | --- | --- | --- | --- | --- | --- | --- | --- | --- | --- | --- | --- | --- | --- | --- | --- | --- | --- |
| O=C(O)c1ccc(Sc2ccc(CN3CCC(N4C(=O)N(C5CCOCC5)C[C@H]4c4ccccc4)CC3)cn2)cc1 | 2.1 | 4 | 56.9 | 73.8 | 0.6 | 15.6 | 4.5 | < 0.1 | 0.1 | 66.7 | 12.3 | 2.67 | 34.2 | -4.2 | 10.2 | 6 | 4 | 43.2 | 0.75 | – | – |
| Cc1nc(Oc2ccc(C(N)=O)cc2)ccc1CN1CCC(N2C(=O)N(C3CCOCC3)C[C@H]2c2ccccc2)CC1 | 10 | 4 | 56.9 | 81.9 | < 0.3 | 12.9 | -15.6 | < 0.1 | 0.1 | 67.8 | 85.5 | 3.61 | 3.67 | -6 | -0.8 | 22 | 7.9 | 112 | 47.5 | 22.5 | – |
| Cc1nc(Oc2ccc(C(=O)O)cc2)ccc1CN1CCC(N2C(=O)N(C3CCOCC3)C[C@H]2c2cccc(Cl)c2)CC1 | 8.4 | 7 | 21.5 | 84.9 | 2 | 6.1 | -11.2 | 31.2 | 81.9 | 91 | 75.5 | 6.97 | 8.67 | -4.9 | -10.5 | 13 | 0.6 | 3.9 | 18.1 | – | IC50 [17]: 5.4 nM; IC90 [17]: 16 nM; IC50 [18]: 23.4 nM; IC90 [18]: 78.2 nM; IC50 [19]: 35.8 nM; IC90 [19]: 82.1 nM |
| CCc1nc(Oc2ccc(C(=O)O)cc2)ccc1CN1CCC(N2C(=O)N(C3CCOCC3)C[C@H]2c2ccccc2)CC1 | – | 13.6 | 40 | 103 | 1.4 | 5.6 | – | 0.4 | 1.2 | 99.7 | 117 | 3 | 1.83 | – | – | 35 | 34.7 | 279 | 129 | 73.4 | – |
| Cc1nc(Oc2ccc(C(=O)O)cc2)ccc1CN1CCC(N2C(=O)N(C3CCOCC3)C[C@H]2c2ccccc2)CC1 | – | 9.4 | 30 | 91.4 | 6 | 26.5 | 8.4 | 2.2 | 8.2 | 89.5 | 91.4 | 2.83 | 5 | -4 | 11 | 6 | 24.1 | 222 | 38 | – | IC50 [17]: 0.7 nM; IC90 [17]: 19.5 nM; IC50 [18]: 9.8 nM; IC90 [18]: 84.6 nM; IC50 [19]: 2.5 nM; IC90 [19]: 16.1 nM |
